UCH37 DUB inh – blocks the human deubiquitinase UCH37 | Q9Y5K5 | purified proteasome/UCH37, Ub-AMC cleavage fluorescence | inhibition, % (test concentration not listed) | hit rate 0.33% among 330,000;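 active = mean inhibition over replicate wells above about 20%, limit read from the data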;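 also: 0% = compound-free wells with enzyme and 100% = wells lacking proteasome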
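System: Proteasome-associated human UCH37 deubiquitinase; Input: 0.15 nM proteasome in added enzyme buffer; Also added: Ub-AMC substrate from 1 µM stock; Incubation: 30 min compound-proteasome preincubation then 25 min substrate reaction, room temperature; Detection: fluorescence, ex 355 nm, em 460 nm; Read-out: % inhibition of Ub-AMC cleavage fluorescence; Benchmarks: no-proteasome and no-compound wells.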
TbMetRS inhib – blocks T. brucei methionyl-tRNA synthetase activity | purified T. brucei MetRS, ATP depletion, Kinase-Glo luminescence | inhibition, % at 11.9 µM | hit rate 0.4% among 360,000 | AID 624268;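 active = inhibition above a per-plate cutoff of the control wells' mean inhibition plus 3 SD, cut at about 5.5% in these data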;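 also: 0% = DMSO wells median and 100% = median of wells with control inhibitor compound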
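Assay system: T. brucei methionyl-tRNA synthetase, purified | Medium: HEPES buffer with MgCl2, KCl, DTT, spermine, BSA, pyrophosphatase | Compound: 11.9 µM single point | Incubation: 15 min enzyme-compound preincubation, 2 h reaction, 10 min detection, 25 °C | Measured by: Kinase-Glo luciferase luminescence reporting remaining unconsumed ATP | Measure: % inhibition normalized to control-well medians | Replication: Singlicate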
Rin1 Abl inh – inhibitors of human Rin1-Abl protein interaction | P00519+Q13671 | TR-FRET Rin1/Abl binding, biochemical | inhibition, % at 7.35 µM | hit rate 0.4% among 360,000 | AID 588664; in the data active = inhibition above about 5%, passing the limit was not always enough
ATG4B inh – ATG4B (human) cysteine protease inhibition | Q9Y4P1 | ATG4B cleavage of LC3-PLA2, NBD-HPC fluorescence, 1 h | inhibition, % at 8.33 µM | hit rate 0.51% among 340,000 | AID 504462; in the data active = inhibition above about 40%
Starred values were filed as active, the others as inactive; . = no result shown. Sampled rows, rich in hits. Any-hit rate of the full collection: about 1.4%.

SMILES	UCH37 DUB inh	TbMetRS inhib	Rin1 Abl inh	ATG4B inh
OC(CN1CCN(c2ccccc2)CC1)c1c[nH]c2ccccc12 (stereo not given)	24*	0	0	-6
NC(=O)c1sc2nc3c(c(-c4ccco4)c2c1N)CCC3	8	0	-5	13
CN(C)C=Nc1nc(-c2ccc3c(c2)OCO3)cs1	26*	.	.	.
CCOc1ccc(N=Nc2c(=O)[nH]n3c(C)cc(C)nc23)cc1	25*	-2	-14	3
COc1ccc2c(c1O)-c1ccccc1CCN(C)C2	0	-1	-3	-3
COCCCNC(=O)c1ccc2c3c(onc13)-c1ccccc1C2=O	24*	0	-14	4
Cc1ccc(CN2CCN(C(=O)CCN3C(=O)c4ccccc4C3=O)CC2)cc1	20*	-1	4	-8
COc1ccc(CC2S/C(=N/N=C/c3ccccc3O)NC2=O)cc1 (stereo not given)	.	0	-2	-2
Cc1ccc(NC2=CC(=NS(=O)(=O)c3cccs3)c3ccccc3C2=O)cc1	22*	.	.	.
COCCN1C(=O)N[C@@H](c2ccccc2)[C@@H](C(=O)OC)[C@H]1C	22*	0	4	2
CC(=NNc1ccc(C(=O)O)cc1)c1ccc(O)c(O)c1O	21*	.	.	.
CC(C)c1nc2c(s1)CCc1onc(-c3ccc(Cl)cc3)c1-2	24*	-1	0	-18
COc1ccc(F)cc1S(=O)(=O)NCCN1CCOCC1	0	-2	0	3
COc1ccc(OCc2nc3ccccc3[nH]2)cc1	-2	1	-3	-7
COC/C=C/C1=CC2=CC(=O)C(C)(OC(=O)c3cnc4ccccc4n3)C(=O)C2=CN1CC1CC1 (stereo not given)	41*	0	-2	-7
Cc1ccc(C2(C)NC(=O)N(CC(=O)N(c3ccccc3)C3CCS(=O)(=O)C3)C2=O)cc1 (stereo not given)	4	0	0	-10
CCSc1nc(-c2ccccc2)c(C#N)c(=O)[nH]1	2	0	2	0
CCOC(=O)/C(=C/C1=CC(=C/N(C)C)/C(=O)O1)C(C)=O	22*	-1	-8	6
CCC(O)CC(C(=O)NNc1ccccc1)C(=O)NNc1ccccc1 (stereo not given)	30*	0	1	-8
CCN(CC)c1ccc(S(=O)(=O)N2CCCCC2)cc1NC(=O)C1CCC1	4	-1	-2	4
CCC(C)Cn1cnc2c(Sc3c([N+](=O)[O-])ncn3C)nc(N)nc21 (stereo not given)	8	0	3	7
NC(=O)c1ccc(N=Cc2ccc([N+](=O)[O-])s2)cc1	62*	0	0	-12
CSc1nc2nc3c(cc2c(=O)n1-c1ccccc1)COC(C)(C)C3	-20	0	2	-1
COc1ccc(/C=C2/C(=O)N(c3c(F)c(F)c(F)c(F)c3F)N=C2C)cc1	1	0	-3	0
Cc1nc(N2CCOCC2)nc(N2CCN(c3ccccc3)CC2)c1[N+](=O)[O-]	3	-1	-2	-4
SMILES	UCH37 DUB inh	TbMetRS inhib	Rin1 Abl inh	ATG4B inh
Oc1ccc(C=NNc2ccnc3cc(Cl)ccc23)cc1O	-14	.	.	.
COc1cccc(NC(=O)CN(C)C(=O)CN2C(=O)NC(C)(c3ccc4ccccc4c3)C2=O)c1 (stereo not given)	2	0	0	-26
CCOc1ccc(NC(=O)CC2C(=O)N(C)C(=S)N2CCCc2ccccc2)cc1 (stereo not given)	1	0	1	-7
COC(=O)C1=C(C(=O)OC)[C@@H]2N(C)c3ccc(OC)cc3[C@@]23C[C@@H](C(=O)OC)N(C(=O)c2cccs2)C3=N1	42*	0	1	4
COc1ccc(CNC(=O)C2(CC3CC(c4ccccc4)=NO3)CCN(C(=O)C3CCCC3)CC2)cc1 (stereo not given)	30*	0	-3	-13
CN(Cc1ccccc1)C(=O)c1ccc(NC(=O)Cc2cccc(NC(=O)C3CCN(C(=O)C4CCCCC4)CC3)c2)cc1	-1	-1	3	-4
O=C(C(=O)N1CCN(c2ccc(F)cc2)CC1)c1c[nH]c2ccccc12	2	0	1	5
O=C(c1ccco1)N1CCN(C/C=C/c2ccccc2)CC1	1	-2	0	2
O=C(CCl)Nc1cccc(S(=O)(=O)N2CCCCCC2)c1	6	1	0	-7
Cc1nnc(SCC2=C(C(=O)O)N3C(=O)[C@@H](NC(=O)Cn4cnnn4)[C@H]3SC2)s1	2	1	-1	-7
CCc1cc(C(=O)O)c(NC(=O)/C=C/c2ccc(OC)c(OC)c2)s1	24*	0	1	-8
COC(=O)c1ccccc1NC1=C/C(=N\S(=O)(=O)c2ccc(C(=O)O)cc2)c2ccccc2C1=O	90*	1	-1	28
CCOc1cc(N2CCOCC2)c(OCC)cc1NC(=O)c1ccc(-n2ccnc2)c([N+](=O)[O-])c1	3	2	-1	4
COc1cccc(-c2cc(C(=O)N3CCc4ccccc4C3)no2)c1	22*	0	0	38
Cc1ccc(-n2nnnc2Sc2nc([N+](=O)[O-])nn2C)cc1C	20*	0	0	-7
O=C(NCc1nc2ccccc2[nH]1)C1=C[C@@H](c2ccccc2)C[C@@H](OCCCCO)O1	-1	70*	-1	-8
COC(=O)CCCCC1SCC2NC(=O)NC21O (stereo not given)	.	-1	87*	-8
CC(C)(C)c1ccc(Oc2ccc(NC(=O)CCCC(=O)O)cn2)cc1	0	0	1	4
COc1ccc(C(C#N)CC(=O)c2ccc3c(c2)OCO3)cc1OC (stereo not given)	.	0	-7	.
COc1ccc(N2CCN(C(=O)CCCNC(=O)Cn3cnc4sc(C)c(C)c4c3=O)CC2)cc1	1	0	0	-6
CC1=NN(c2cccc(Cl)c2)C(=O)C1	5	0	32*	26
CC(=O)Nc1ccc(S(=O)(=O)NCCSCc2ccc(Cl)cc2Cl)cc1	0	13*	3	-16
COCCNC(=O)c1onc(CSc2cc(C)cc(C)c2)c1C(=O)O	34*	0	2	-7
COCCn1c2nc(=O)n(-c3ccccc3)c(=O)c-2nc2ccccc21	.	0	-1	.
Cc1cccc2cc(-c3nc4c(C)cccn4c3NCc3ccco3)c(=O)[nH]c12	25*	0	1	-11
